The values that follow come from PubChem BioAssay.

Experiment [1] in a line: inhibitors of TNFa-induced NFkB p65 translocation, primary screen, imaging, HUVEC, MLSMR starter and 10KST1 sets (AID 438;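 active means inhibition above 20% together with a positive visual image hit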;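 further: compound added about 3h40 before a 20 min TNFalpha stimulation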;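 on inhibition: signal is the nuclear over cytoplasmic p65 intensity ratio per well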). Conditions: HUVEC TNFa-induced p65 nuclear translocation; cell count: measured here: nuclei count (cytotoxicity indicator), at 2.08 µM; inhibition: at 2 µM, stronger effect = higher value, 0% TNFa-plus-vehicle, 100% no-TNFa wells.
A short description of experiment [2]: reduction of polyQ htt aggregates in cells – imaging, exon1htt(103Q)mCFP cells, high-content imaging, primary screen (AID 483;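 active means visual image review flags a hit and inhibition of aggregation exceeds 20%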;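 further: compound exposure lasted 3 days before fixation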;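 on nuclei count: percent of the per-plate median nuclei count of sample wells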). Conditions: exon1htt(103Q)mCFP cell line, aggregate imaging, at 2 µM; inhibition of aggregation: stronger effect = higher value; nuclei count: measured here: cell count, toxicity.
Experiment [3] in a line: endothelial E-selectin expression blockers – imaging, HUVEC, immunofluorescence, MLSMR starter and 10KST1 sets, primary screen (AID 487).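 On inhibition: signal is fraction of cell area covered by stained E-selectin grains.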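 On nuclei count: 100% = median nuclei count of all wells on the same plate.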 Conditions: HUVEC TNFalpha-induced E-selectin immunofluorescence imaging, at 2 µM; inhibition: stronger effect = higher value; nuclei count: measured here: cell number, toxicity.
In experiment [4] the target is Voltage-gated potassium channel subunit beta-2 (Rattus norvegicus) (UniProt P62483). Description: inhibitors of rat Kvbeta2 reductase activity – biochemical, NADPH fluorescence, primary screen (AID 622;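 active means fluorescence slope higher than the sample average by over 3 SD, cut at about -0.22 in these data, passing the limit was not always enough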;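 further: slope of raw intensity against log time taken from 70 to 1610 s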). The settings on record: recombinant KvBeta, 4-cyanobenzaldehyde reduction, at 10 µM, stronger effect = higher value.
Sequence of Voltage-gated potassium channel subunit beta-2 (Rattus norvegicus) (P62483 whole entry, looked up): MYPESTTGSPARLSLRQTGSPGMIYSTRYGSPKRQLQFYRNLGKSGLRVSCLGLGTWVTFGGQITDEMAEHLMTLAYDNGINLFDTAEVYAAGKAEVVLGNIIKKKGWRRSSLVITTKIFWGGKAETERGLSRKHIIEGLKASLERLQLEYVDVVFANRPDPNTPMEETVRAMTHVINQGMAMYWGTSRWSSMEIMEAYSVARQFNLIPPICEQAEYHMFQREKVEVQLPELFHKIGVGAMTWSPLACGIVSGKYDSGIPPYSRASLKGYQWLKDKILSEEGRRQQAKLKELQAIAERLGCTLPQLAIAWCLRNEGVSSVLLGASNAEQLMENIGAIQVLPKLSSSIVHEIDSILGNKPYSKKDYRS
The target is the same in experiment [5]. The experiment in a line: enhancers of rat Kvbeta2 NADPH turnover – biochemical, NADPH fluorescence, primary screen (AID 623;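 active means NADPH fluorescence slope more negative than the mean of all samples by about 3 SD, 99.7% confidence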;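 further: fluorescence intensity change per second fitted from 20 to 320 s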). Conditions: Recombinant KvBeta, NADPH fluorescence decrease slope, 10 min; at 10 µM; stronger effect = lower value.
Experiment [6] concerns the target Muscarinic acetylcholine receptor M4 (Homo sapiens) (UniProt P08173). Description: M4-linked GIRK flux change, two-sided – cell-based, HEK293 M4/GIRK, thallium flux, BTC-AM, M4 allosteric agonist project, primary screen (AID 625;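 active means fluorescence slope after compound addition differing from the mean of all tested samples at 99.7% confidence, mostly higher but some lower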;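 further: thallium influx through GIRK channels coupled to M4 in HEK293 cells with BTC-AM dye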). Conditions: at 10 µM, actives lie on both sides. The method, boiled down:
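Material: M4/GIRK1/GIRK2 stable HEK293 cell line. Medium: pH 7.3 thallium assay buffer. Dosing: single compound concentration, 10 µM final. Schedule: 1 h dye loading, 2 min kinetic read. Measured by: kinetic fluorescence with BTC-AM dye. Read-out: post-addition slope, 15–24 s, of baseline-normalized fluorescence. Benchmarks: carbachol and DMSO controls.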

Experiment [7] in a line: blockers of RIG-like receptor reporter activation – cell-based, Sendai virus stimulus, luciferase, 10K MLSCN set, TLR/RLR signaling modifier project, primary screen (AID 602276;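 active means inhibition at or above 50% at 10 µM; inactive means inhibition below 50%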;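 further: firefly luciferase from ISG56 promoter only with Renilla not read in this screen; 0% = Sendai virus plus DMSO and 100% = medium plus DMSO without virus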). The settings on record: HEK293 RL24 IRF3 luciferase reporter, at 10 µM, stronger effect = higher value. (Reporter assays use an easily measured gene product as a stand-in for the process of interest.)
Experiment [8] in a line: TLR3 IRF3 reporter activation blockers – cell-based, poly I:C stimulus, luciferase, 10K MLSCN set, primary screen (AID 602277;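 active means inhibition of the reporter signal at or above 50%; inactive means inhibition below 50%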). Conditions: HEK293-TLR3 RL24 IRF3 luciferase reporter, at 10 µM, stronger effect = higher value.

Calls of active or inactive are those of the source.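 How the source made its calls, unless noted: active means visually confirmed hit in the image check and inhibition above 20%; inconclusive means visually confirmed hit but inhibition not above 20%; inactive means no visual hit in the image check.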

Sequence of Muscarinic acetylcholine receptor M4 (Homo sapiens) (P08173 whole entry, looked up): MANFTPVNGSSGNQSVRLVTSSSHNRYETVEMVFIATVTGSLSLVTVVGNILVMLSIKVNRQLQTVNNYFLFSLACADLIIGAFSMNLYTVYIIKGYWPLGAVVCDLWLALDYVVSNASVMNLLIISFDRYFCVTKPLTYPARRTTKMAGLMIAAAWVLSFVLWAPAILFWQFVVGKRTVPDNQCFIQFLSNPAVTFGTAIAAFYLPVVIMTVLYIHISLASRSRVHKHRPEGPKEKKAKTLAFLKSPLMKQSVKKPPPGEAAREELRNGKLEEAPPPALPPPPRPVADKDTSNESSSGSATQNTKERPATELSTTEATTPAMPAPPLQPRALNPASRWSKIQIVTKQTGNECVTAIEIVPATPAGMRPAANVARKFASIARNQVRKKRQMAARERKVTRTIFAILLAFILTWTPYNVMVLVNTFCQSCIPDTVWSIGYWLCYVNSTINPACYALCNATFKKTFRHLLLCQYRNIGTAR

For the compound `COc1cccc(NC(=O)Nc2cccs2)c1`, the cell count in experiment [1] was 355. Besides, the inhibition – broadly, the drop in the measured response relative to a control, in per cent – in experiment [1] is -1.5% (inactive); in experiment [3], 9.9% (inactive); in experiment [7] it was -20.2% (inactive); in experiment [8], -76.7% (inactive). Also, in experiment [2], the inhibition of aggregation was -5.7% (inactive). The values for the nuclei count in experiment [2] and in experiment [3] were 93.5% and 115%, respectively. Besides, the fluorescence slope in experiment [4] is -0.483 (inactive); in experiment [6] it was 0.00925 (active). Also, the NADPH fluorescence slope in experiment [5] was 0.00014 (inactive).
In the case of `CCc1nnc(NC(=O)c2ccc(-c3cccc(C(F)(F)F)c3)o2)s1`, the cell count in experiment [1] is 730. Besides, the inhibition in experiment [1] was -2.9% (inactive); in experiment [3], -24.2% (inactive); in experiment [7], -0.00167% (inactive); in experiment [8] it was -0.904% (inactive). In addition, in experiment [2], the inhibition of aggregation is 43.6% (inactive). In addition, the nuclei count in experiment [2] was 76.5%; in experiment [3], 99.1%. The fluorescence slope in experiment [4] was -0.528 (inactive); in experiment [6], 0.00667 (inactive). Moreover, in experiment [5], the NADPH fluorescence slope was -4.6e-05 (inactive).
With `CC(C)=CCCC(C)NC(=O)NC1CCCCC1` (stereo not drawn), the cell count in experiment [1] is 227. In addition, the inhibition is -9.6% (inactive) in experiment [1], -50.8% (inactive) in experiment [3], -0.0287% (inactive) in experiment [7] and -0.553% (inactive) in experiment [8]. Besides, in experiment [2], the inhibition of aggregation is -23.2% (inactive). The nuclei count in experiment [2] was 91.1%; in experiment [3], 87%. In addition, the fluorescence slope in experiment [4] was -0.546 (inactive); in experiment [6], 0.00495 (inactive). Besides, the NADPH fluorescence slope in experiment [5] was -2.7e-05 (inactive).
On to `COc1ccc(CC(=O)OCc2nnc(C3COc4ccccc4O3)o2)cc1OC` (stereo not drawn), for which the cell count in experiment [1] was 440. For the same compound, the inhibition in experiment [1] is -1.1% (inactive); in experiment [3], -48% (inactive); in experiment [7], 7.17% (inactive); in experiment [8] it was 9.19% (inactive). In experiment [2], the inhibition of aggregation is -0.3% (inactive). In addition, the figures for the nuclei count in experiment [2] and in experiment [3] were 91.8% and 85.8%, respectively. For the same compound, the fluorescence slope in experiment [4] was -0.405 (inactive); in experiment [6] it was 0.00765 (inactive). For the same compound, the NADPH fluorescence slope in experiment [5] is 1.8e-05 (inactive).
As to `CCOC(=O)C(C)On1c(SC(C)C(=O)OCC)nc2ccccc2c1=O` (stereo not drawn), the cell count in experiment [1] was 808. For the same compound, the inhibition in experiment [1] is -3.9% (inactive); in experiment [3], -57.6% (inactive); in experiment [7], 20% (inactive); in experiment [8], 20% (inactive). In addition, the inhibition of aggregation in experiment [2] was 10.3% (inactive). Moreover, the nuclei count in experiment [2] was found to be 103%; in experiment [3] it was 107%. Besides, the fluorescence slope in experiment [4] is -0.582 (inactive); in experiment [6], 0.0065 (inactive). Moreover, the NADPH fluorescence slope in experiment [5] is -5.7e-05 (inactive).
With `COc1ccc(OC)c(C2=NOC(C(=O)NCCN3CCOCC3)C2)c1` (stereo not drawn), in experiment [1], the cell count was determined as 715. For the same compound, the inhibition is -22.4% (inactive) in experiment [1], -20.4% (inactive) in experiment [3], 17.7% (inactive) in experiment [7] and 25% (inactive) in experiment [8]. For the same compound, in experiment [2], the inhibition of aggregation is 12.9% (inactive). Also, the figures for the nuclei count in experiment [2] and in experiment [3] were 96% and 85.7%, respectively. Moreover, the results for the fluorescence slope in experiment [4] and in experiment [6] were -0.62 (inactive) and 0.00547 (inactive), respectively. Moreover, the NADPH fluorescence slope in experiment [5] was 3.7e-06 (inactive).
As for `CCC(=O)N(Cc1cc2c(C)ccc(C)c2[nH]c1=O)C1CCCCC1`, the cell count in experiment [1] was 689. For the same compound, the inhibition in experiment [1] was -5.6% (inactive); in experiment [3], -36.3% (inactive); in experiment [7] it was 13.6% (inactive); in experiment [8] it was 25.2% (inactive). Besides, the inhibition of aggregation in experiment [2] was 1.1% (inactive). The nuclei count in experiment [2] was 93.2%; in experiment [3] it was 100%. Also, the fluorescence slope in experiment [4] is -0.474 (inactive); in experiment [6] it was 0.00636 (inactive). Besides, in experiment [5], the NADPH fluorescence slope is -3.7e-05 (inactive).
On to `Cc1ccccc1Cn1nc(C)c(NC(=O)c2noc3c2CCCC3)c1C`, for which, in experiment [1], the cell count was 191. Further, the inhibition was -1.3% (inactive) in experiment [1], -13.5% (inactive) in experiment [3], -24.6% (inactive) in experiment [7] and -32% (inactive) in experiment [8]. Also, the inhibition of aggregation in experiment [2] was 7.3% (inactive). Also, the nuclei count in experiment [2] stood at 101%; in experiment [3], 120%. For the same compound, the results for the fluorescence slope in experiment [4] and in experiment [6] were -0.571 (inactive) and 0.00499 (inactive), respectively. The NADPH fluorescence slope in experiment [5] is -2.7e-05 (inactive).
On to `CCOc1cc(C2C(C#N)=C(N)OC(C)=C2C(C)=O)cc(Br)c1O` (stereo not drawn), for which the cell count in experiment [1] turned out to be 235. The inhibition in experiment [1] is 11% (inactive); in experiment [3], -29.3% (inactive); in experiment [7], 12.3% (inactive); in experiment [8], 20.1% (inactive). The inhibition of aggregation in experiment [2] is -9.7% (inactive). Besides, the nuclei count in experiment [2] came to 95.5%; in experiment [3], 97.7%. Moreover, the fluorescence slope in experiment [4] is -0.252 (inactive); in experiment [6], 0.00684 (inactive). In addition, the NADPH fluorescence slope in experiment [5] is -2.9e-05 (inactive).
`COCCSc1ccccc1C(=O)Nc1cc(C)on1`: the cell count in experiment [1] came out at 587. Also, the inhibition in experiment [1] is 3.3% (inactive); in experiment [3], 22.8% (inactive); in experiment [7] it was 14.3% (inactive); in experiment [8], 20.9% (inactive). In addition, the inhibition of aggregation in experiment [2] is -4.3% (inactive). Moreover, the nuclei count in experiment [2] was determined as 92.3%; in experiment [3] it was 90.6%. The fluorescence slope in experiment [4] is -0.568 (inactive); in experiment [6] it was 0.00516 (inactive). For the same compound, in experiment [5], the NADPH fluorescence slope was -2.5e-05 (inactive).
Take `Cc1ccccc1NC(=O)c1ccc(NC(=O)c2ccco2)cc1`: the cell count in experiment [1] was 423. In addition, the inhibition was -1% (inactive) in experiment [1], -30.5% (inactive) in experiment [3], -7.81% (inactive) in experiment [7] and -35.1% (inactive) in experiment [8]. The inhibition of aggregation in experiment [2] was 10.9% (inactive). Moreover, the nuclei count worked out at 116% in experiment [2] and 113% in experiment [3]. Further, the fluorescence slope is -0.462 (inactive) in experiment [4] and 0.00647 (inactive) in experiment [6]. Further, in experiment [5], the NADPH fluorescence slope was -2.6e-05 (inactive).
With `CC(C)CCNC(=O)NC(=O)CSc1nnc(-c2ccccc2Br)o1`, the cell count in experiment [1] came to 538. Further, the inhibition is -16.6% (inactive) in experiment [1], -32.9% (inactive) in experiment [3], -3.6% (inactive) in experiment [7] and 20.3% (inactive) in experiment [8]. Further, in experiment [2], the inhibition of aggregation is 2% (inactive). The values for the nuclei count in experiment [2] and in experiment [3] were 104% and 125%, respectively. Also, the fluorescence slope was -0.458 (inactive) in experiment [4] and 0.0066 (inactive) in experiment [6]. Moreover, in experiment [5], the NADPH fluorescence slope is 2.9e-05 (inactive).
On to `CCn1c(NCc2ccc(N(C)C)cc2)nc2ccccc21`, for which the cell count in experiment [1] was 627. In addition, the inhibition in experiment [1] was 12.5% (inactive); in experiment [3], -34.6% (inactive); in experiment [7] it was -9.27% (inactive); in experiment [8] it was -36.5% (inactive). For the same compound, the inhibition of aggregation in experiment [2] is -2.9% (inactive). For the same compound, the nuclei count amounted to 96.5% in experiment [2] and 116% in experiment [3]. Also, the fluorescence slope in experiment [4] is -0.31 (inactive); in experiment [6], 0.00632 (inactive). In addition, the NADPH fluorescence slope in experiment [5] is -2.4e-05 (inactive).
